Reference: paper PMC3828798 (Journal of the American Heart Association: Cardiovascular …, 2013)

Biological target: Recombinant angiotensin converting enzyme 2 (rACE2) (Homo sapiens, UniProt Q9BYF1)
Test: ACE2 proteolysis assay of pyr‐1‐apelin‐13 and APLN analogues
Type: in vitro ADME
Settings: rACE2 in Tris buffer pH 8.0; HPLC coupled with MALDI‐TOF; Figures S8 and S9
Summary of the method: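 Quenched with 100 mmol/L EDTA pH 7.0. C18 reverse-phase HPLC, 10–45% acetonitrile/0.1% TFA, detection at 220 nm. Hydrolysis taken from substrate and product peak areas; masses confirmed by MALDI-TOF.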

Sequence of Recombinant angiotensin converting enzyme 2 (rACE2) (Q9BYF1 18-805): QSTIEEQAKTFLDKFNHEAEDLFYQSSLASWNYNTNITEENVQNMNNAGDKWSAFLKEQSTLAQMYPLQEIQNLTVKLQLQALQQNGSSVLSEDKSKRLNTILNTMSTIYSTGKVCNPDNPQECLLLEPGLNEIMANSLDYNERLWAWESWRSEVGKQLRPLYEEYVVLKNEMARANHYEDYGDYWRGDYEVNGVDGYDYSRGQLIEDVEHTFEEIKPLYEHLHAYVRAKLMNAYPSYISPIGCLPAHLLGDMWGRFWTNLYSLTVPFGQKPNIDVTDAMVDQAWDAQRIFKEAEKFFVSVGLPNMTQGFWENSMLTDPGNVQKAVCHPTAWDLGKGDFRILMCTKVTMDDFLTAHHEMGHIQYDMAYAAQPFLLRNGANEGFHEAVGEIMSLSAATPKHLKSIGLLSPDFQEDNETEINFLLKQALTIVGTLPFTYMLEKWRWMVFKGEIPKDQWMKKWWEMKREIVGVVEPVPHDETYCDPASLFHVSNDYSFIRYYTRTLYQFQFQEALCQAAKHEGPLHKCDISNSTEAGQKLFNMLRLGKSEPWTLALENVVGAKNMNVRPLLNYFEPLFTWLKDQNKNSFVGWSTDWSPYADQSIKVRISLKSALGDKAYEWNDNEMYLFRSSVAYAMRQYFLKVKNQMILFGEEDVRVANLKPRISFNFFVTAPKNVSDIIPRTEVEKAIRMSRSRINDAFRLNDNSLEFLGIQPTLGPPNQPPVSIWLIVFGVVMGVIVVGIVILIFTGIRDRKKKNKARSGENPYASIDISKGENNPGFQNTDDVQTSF

Substance: pyr‐1‐apelin‐13 (QRPRLSHKGPMPF; Apelin-13 N-terminal pyroglutamate; UniProt Q9ULZ1 65-77, looked up, fragment)
- susceptibility to ACE2‐mediated proteolysis (result in words): efficient ACE2‐mediated cleavage
